Calls of active or inactive are those of the source. No cut-off for these calls is given here.
Legend:
[1] = target: T1, Prostaglandin D2 receptor (Homo sapiens, UniProt Q13258); experiment: Displacement of [3H]-PGD2 from human Prostanoid DP receptor expressed in human HEK293 cells by scintillation counter in presence of 0.5% bovine serum albumin; format: cell-based
T1 sequence (Q13258 whole entry): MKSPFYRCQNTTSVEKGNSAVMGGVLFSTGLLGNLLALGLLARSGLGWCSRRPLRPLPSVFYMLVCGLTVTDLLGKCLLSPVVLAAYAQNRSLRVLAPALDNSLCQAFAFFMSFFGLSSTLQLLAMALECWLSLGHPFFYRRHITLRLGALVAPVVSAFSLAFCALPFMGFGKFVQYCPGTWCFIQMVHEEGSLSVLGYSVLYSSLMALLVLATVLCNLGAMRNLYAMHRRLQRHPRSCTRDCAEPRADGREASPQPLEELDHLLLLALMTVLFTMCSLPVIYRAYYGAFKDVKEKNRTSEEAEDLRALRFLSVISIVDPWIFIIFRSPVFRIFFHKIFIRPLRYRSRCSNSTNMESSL
Procedure, shortened: (§1)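 [3H]-PGD2 incubated with HEK-293 cells stably expressing human DP, with increasing compound concentrations; binding buffer held 0.5% BSA or 50% human plasma. Means of three experiments, standard deviation ±30%.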

[2] = target: T2, Prostaglandin D2 receptor 2 (Homo sapiens, UniProt Q9Y5Y4); experiment: Displacement of [3H]-PGD2 from human CRTH2 receptor expressed in human HEK293 cells by scintillation counter in presence of 0.5% bovine serum albumin; format: cell-based
T2 sequence (Q9Y5Y4 whole entry): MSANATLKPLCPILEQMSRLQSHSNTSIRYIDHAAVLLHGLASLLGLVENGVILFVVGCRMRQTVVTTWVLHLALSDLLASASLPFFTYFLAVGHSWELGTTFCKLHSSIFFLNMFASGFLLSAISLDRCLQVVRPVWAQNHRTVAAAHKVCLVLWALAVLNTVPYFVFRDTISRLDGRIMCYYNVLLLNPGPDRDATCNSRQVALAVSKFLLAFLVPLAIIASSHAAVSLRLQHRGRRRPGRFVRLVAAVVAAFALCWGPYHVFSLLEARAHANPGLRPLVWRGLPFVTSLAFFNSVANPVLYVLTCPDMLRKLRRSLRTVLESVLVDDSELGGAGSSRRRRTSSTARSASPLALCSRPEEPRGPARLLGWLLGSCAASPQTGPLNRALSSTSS

[3] = target: T1, Prostaglandin D2 receptor; experiment: Displacement of [3H]-PGD2 from human Prostanoid DP receptor expressed in human HEK293 cells by scintillation counter in presence of 50% human plasma; format: cell-based; procedure, shortened: as §1
[4] = target: T2, Prostaglandin D2 receptor 2; experiment: Displacement of [3H]-PGD2 from human CRTH2 receptor expressed in human HEK293 cells by scintillation counter in presence of 50% human plasma; format: cell-based
[5] = Clearance in rat at 0.5 mg/kg, iv; format: ADME, organism-based; set-up: dose 0.5 mg/kg, route intravenous; details: in vivo
[6] = Mean residence time in cynomolgus monkey; format: ADME, organism-based, Macaca fascicularis; details: in vivo
Cavia porcellus [7] = experiment: Inhibition of PGD2-induced airway constriction in guinea pig model at 0.1 to 10 mg/kg, sc administered 4 hrs prior to aerosolized PGD2 challenge; format: functional, organism-based
Procedure, shortened: (§2)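 Guinea pigs dosed sc 4 h before exposure to aerosolized PGD2 (0.6 mg/mL). Airway resistance recorded as Penh (enhanced pause) in response to the challenge. n = 4 animals per group.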

[8] = Plasma concentration in guinea pig at 1 mg/kg, sc after 4 hrs; format: ADME, organism-based, Cavia porcellus; set-up: dose 1 mg/kg, route subcutaneous
Procedure, shortened: (§3)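 Guinea pig plasma drug levels taken 4 h after sc dosing, in the PGD2 aerosol airway-constriction study; n = 4 animals per group.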

[9] = Volume of distribution at steady state in rat; format: ADME, organism-based; details: in vivo, read-out: Vdss
[10] = Oral bioavailability in rat at 2 mg/kg; format: ADME, organism-based; details: in vivo
[11] = Plasma concentration in guinea pig at 10 mg/kg, sc after 4 hrs; format: ADME, organism-based, Cavia porcellus; set-up: dose 10 mg/kg, route subcutaneous; procedure, shortened: as §3
[12] = Clearance in cynomolgus monkey at 0.5 mg/kg, iv; format: ADME, organism-based, Macaca fascicularis; set-up: dose 0.5 mg/kg, route intravenous; details: in vivo
[13] = Antagonist activity at guinea pig Prostanoid DP receptor in whole blood by cAMP assay; format: functional; details: Cavia porcellus
[14] = Plasma concentration in guinea pig at 0.1 mg/kg, sc after 4 hrs; format: ADME, organism-based, Cavia porcellus; set-up: dose 0.1 mg/kg, route subcutaneous; procedure, shortened: as §3
[15] = Mean residence time in rat; format: ADME, organism-based; details: in vivo
[16] = Volume of distribution at steady state in dog; format: ADME, organism-based, Canis lupus familiaris; details: in vivo, read-out: Vdss
[17] = Clearance in dog at 0.5 mg/kg, iv; format: ADME, organism-based, Canis lupus familiaris; set-up: dose 0.5 mg/kg, route intravenous; details: in vivo
[18] = Mean residence time in dog; format: ADME, organism-based, Canis lupus familiaris; details: in vivo
[19] = Oral bioavailability in dog at 2 mg/kg; format: ADME, organism-based, Canis lupus familiaris; details: in vivo
[20] = Inhibition of CYP450; format: ADME
[21] = Oral bioavailability in cynomolgus monkey at 2 mg/kg; format: ADME, organism-based, Macaca fascicularis; details: in vivo
[22] = Volume of distribution at steady state in cynomolgus monkey; format: ADME, organism-based, Macaca fascicularis; details: in vivo, read-out: Vdss
[23] = Plasma concentration in guinea pig at 3 mg/kg, sc after 4 hrs; format: ADME, organism-based, Cavia porcellus; set-up: dose 3 mg/kg, route subcutaneous; procedure, shortened: as §3
[24] = Plasma concentration in guinea pig at 0.3 mg/kg, sc after 4 hrs; format: ADME, organism-based, Cavia porcellus; set-up: dose 0.3 mg/kg, route subcutaneous; procedure, shortened: as §3
Cavia porcellus [25] = experiment: Inhibition of PGD2-induced airway constriction in guinea pig model at 0.3 to 10 mg/kg, sc administered 4 hrs prior to aerosolized PGD2 challenge; format: functional, organism-based; procedure, shortened: as §2

SMILES	IC50 [1] [nM]	IC50 [2] [nM]	IC50 [3] [nM]	IC50 [4] [nM]	further results
O=C(O)Cc1cc(F)c(Oc2ccc(C(=O)NC3CCC3)cc2NS(=O)(=O)c2ccc(OC(F)(F)F)cc2Cl)cc1F	20	25	42	53	
CCCCNC(=O)c1ccc(Oc2ccc(CC(=O)O)cc2OC)c(NS(=O)(=O)c2ccc(C(F)(F)F)cc2Cl)c1	21		190		
CC(C)(C)NC(=O)c1ccc(Oc2ccc(CC(=O)O)cc2Cl)c(NS(=O)(=O)c2ccc(Cl)cc2)c1	46	9	450	15	
CC(C)(C)NC(=O)c1ccc(Oc2ccc(CC(=O)O)cc2Cl)c(NS(=O)(=O)c2ccc(Cl)cc2Cl)c1	15	5	230	12	
CCCCNC(=O)c1ccc(Oc2ccc(CC(=O)O)cc2OC)c(NS(=O)(=O)c2ccc(Cl)c(Cl)c2)c1	21		120		
O=C(O)Cc1ccc(Oc2ccc(C(=O)NC3CCC3)cc2NS(=O)(=O)c2ccc(Cl)cc2)c(Cl)c1	16	6	85	12	
COc1cc(CC(=O)O)ccc1Oc1ccc(C(=O)NC2CC2)cc1NS(=O)(=O)c1ccc(Cl)cc1Cl			1030		
CCCCNC(=O)c1ccc(Oc2ccc(CC(=O)O)cc2F)c(NS(=O)(=O)c2ccc(Cl)cc2Cl)c1	30	7	440	110	
CCCCNC(=O)c1ccc(Oc2ccc(CC(=O)O)cc2OC)c(NS(=O)(=O)c2cc(Cl)cc(Cl)c2)c1	930		> 10000		
CCCCNC(=O)c1ccc(Oc2ccc(CC(=O)O)cc2OC)c(NS(=O)(=O)c2cccc(Cl)c2Cl)c1	520		2340		
O=C(O)Cc1ccc(Oc2ccc(C(=O)NC3CC3)cc2NS(=O)(=O)c2ccc(Cl)cc2Cl)c(Cl)c1	14	7	220	25	
CCCCNC(=O)c1ccc(Oc2ccc(CC(=O)O)cc2OC)c(NS(=O)(=O)c2ccc(Cl)cc2Cl)c1					concentration at 4 h [8]: 152 nM; concentration at 4 h [11]: 939 nM; Kb [13]: 82 nM; concentration at 4 h [23]: 688 nM; inhibition (Cavia porcellus [25]): Active; concentration at 4 h [24]: 117 nM
CCCCNC(=O)c1ccc(Oc2ccc(CC(=O)O)cc2OC)c(NS(=O)(=O)c2cc(Cl)ccc2Cl)c1	50		3640		
CCCCNC(=O)c1ccc(Oc2ccc(CC(=O)O)cc2C#N)c(NS(=O)(=O)c2ccc(Cl)cc2Cl)c1	310	18		210	
CCCCNC(=O)c1ccc(Oc2ccc(CC(=O)O)cc2OC)c(NS(=O)(=O)c2c(Cl)cccc2Cl)c1	> 10000				

The next lines start with results.

IC50 [1] [nM]	IC50 [2] [nM]	IC50 [3] [nM]	IC50 [4] [nM]	SMILES	further results
14	9		19	CC(C)(C)NC(=O)c1ccc(Oc2cc(F)c(CC(=O)O)cc2Cl)c(NS(=O)(=O)c2ccc(OC(F)(F)F)cc2Cl)c1	
13	4	45	13	COc1cc(CC(=O)O)ccc1Oc1ccc(C(=O)NC2CCC2)cc1NS(=O)(=O)c1ccc(C(F)(F)F)cc1Cl	
9	13	22	41	O=C(O)Cc1cc(F)c(Oc2ccc(C(=O)NC3CCC3)cc2NS(=O)(=O)c2ccc(C(F)(F)F)cc2Cl)cc1F	
10	5	19	8	O=C(O)Cc1cc(Cl)c(Oc2ccc(C(=O)NC3CCC3)cc2NS(=O)(=O)c2ccc(OC(F)(F)F)cc2Cl)cc1F	
9	5	210	19	O=C(O)Cc1ccc(Oc2ccc(C(=O)NC3CCC3)cc2NS(=O)(=O)c2ccc(Cl)cc2Cl)c(Cl)c1	
4		35		CC(C)(C)NC(=O)c1ccc(Oc2cc(F)c(CC(=O)O)cc2Cl)c(NS(=O)(=O)c2ccc(C3CC3)cc2Cl)c1 [VIDUPIPRANT]	clearance [5]: 3.17 mL/min/kg; MRT [6]: 1 h; inhibition (Cavia porcellus [7]): Active; concentration at 4 h [8]: 77 nM; Vd [9]: 0.71 L/kg; bioavailability [10]: 87%; concentration at 4 h [11]: 1400 nM; clearance [12]: 16 mL/min/kg; Kb [13]: 5 nM; concentration at 4 h [14]: 32 nM; MRT [15]: 3.9 h; Vd [16]: 2.72 L/kg; clearance [17]: 15 mL/min/kg; MRT [18]: 3 h; bioavailability [19]: 100%; inhibition (INH) [20]: Not Active; bioavailability [21]: 79%; Vd [22]: 0.97 L/kg; concentration at 4 h [23]: 222 nM; concentration at 4 h [24]: 40 nM
6	3	230	26	CCCCNC(=O)c1ccc(Oc2ccc(CC(=O)O)cc2C)c(NS(=O)(=O)c2ccc(Cl)cc2Cl)c1	
8	6	1330	90	CCCCNC(=O)c1ccc(Oc2ccc(CC(=O)O)cc2Cl)c(NS(=O)(=O)c2ccc(Cl)cc2Cl)c1	
7		600		CCCCNC(=O)c1ccc(Oc2cc(F)c(CC(=O)O)cc2F)c(NS(=O)(=O)c2ccc(Cl)cc2Cl)c1	

Reference: ChEMBL document CHEMBL1949635, “Discovery of AMG 853, a CRTH2 and DP Dual Antagonist” (ACS Med Chem Lett, 2011)
